Assay [1] addresses T1, Alpha-1D adrenergic receptor (Rattus norvegicus) (UniProt P23944).
T1 sequence (whole entry): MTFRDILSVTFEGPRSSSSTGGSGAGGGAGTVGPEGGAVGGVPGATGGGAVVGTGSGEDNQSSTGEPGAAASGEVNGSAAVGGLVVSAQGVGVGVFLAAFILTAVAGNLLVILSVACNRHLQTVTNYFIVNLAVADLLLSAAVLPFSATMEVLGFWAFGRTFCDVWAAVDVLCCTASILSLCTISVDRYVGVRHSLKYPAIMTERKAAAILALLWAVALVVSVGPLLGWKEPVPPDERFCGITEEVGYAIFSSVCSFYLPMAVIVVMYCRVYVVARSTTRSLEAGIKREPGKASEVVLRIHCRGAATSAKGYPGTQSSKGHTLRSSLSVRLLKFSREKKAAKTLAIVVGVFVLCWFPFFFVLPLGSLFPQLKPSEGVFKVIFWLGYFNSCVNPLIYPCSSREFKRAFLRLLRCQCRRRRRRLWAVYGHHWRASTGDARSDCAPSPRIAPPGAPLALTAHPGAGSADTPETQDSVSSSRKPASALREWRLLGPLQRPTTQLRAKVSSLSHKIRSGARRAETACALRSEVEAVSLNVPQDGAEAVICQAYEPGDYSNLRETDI
Nature of the assay: ADRA1D blocking activity assessed by antagonism of (-)-NE induced contractions on isolated rat thoracic aorta. The assay is classed as functional, tissue-based. The procedure, abridged:
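Isolated rat tissue: each antagonist concentration tested four times over 0.01–1 μM; pK_B calculated by van Rossum method from shifts of (-)-noradrenaline contraction curves (vas deferens, α1A; thoracic aorta, α1D) or (-)-phenylephrine contraction curves (spleen, α1B).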

For assay [2], the target named is T2, Alpha-1B adrenergic receptor (Homo sapiens, UniProt P35368).
T2 sequence (P35368 whole entry): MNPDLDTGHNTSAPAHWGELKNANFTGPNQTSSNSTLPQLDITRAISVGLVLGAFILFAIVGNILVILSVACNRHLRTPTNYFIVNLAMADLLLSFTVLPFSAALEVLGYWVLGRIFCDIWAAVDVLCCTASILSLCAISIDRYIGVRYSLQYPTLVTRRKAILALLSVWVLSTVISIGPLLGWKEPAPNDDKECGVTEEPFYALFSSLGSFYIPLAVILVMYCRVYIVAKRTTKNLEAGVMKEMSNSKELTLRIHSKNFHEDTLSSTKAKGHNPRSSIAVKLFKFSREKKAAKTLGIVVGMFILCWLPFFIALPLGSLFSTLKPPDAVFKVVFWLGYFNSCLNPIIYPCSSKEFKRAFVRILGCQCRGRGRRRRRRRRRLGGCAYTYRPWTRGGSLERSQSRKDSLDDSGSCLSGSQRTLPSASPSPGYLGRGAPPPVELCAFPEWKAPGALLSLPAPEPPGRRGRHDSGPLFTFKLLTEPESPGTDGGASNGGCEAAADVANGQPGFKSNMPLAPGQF
Nature of the assay: Displacement of [3H]prazosin from cloned human ADRA1B expressed in CHO cells. The assay is classed as cell-based. Background: Displacement assays read how much labelled ligand stays bound in the presence of the test substance.

The target in assay [3] is T3, 5-hydroxytryptamine receptor 1A (Homo sapiens) (UniProt P08908).
T3 sequence (whole entry): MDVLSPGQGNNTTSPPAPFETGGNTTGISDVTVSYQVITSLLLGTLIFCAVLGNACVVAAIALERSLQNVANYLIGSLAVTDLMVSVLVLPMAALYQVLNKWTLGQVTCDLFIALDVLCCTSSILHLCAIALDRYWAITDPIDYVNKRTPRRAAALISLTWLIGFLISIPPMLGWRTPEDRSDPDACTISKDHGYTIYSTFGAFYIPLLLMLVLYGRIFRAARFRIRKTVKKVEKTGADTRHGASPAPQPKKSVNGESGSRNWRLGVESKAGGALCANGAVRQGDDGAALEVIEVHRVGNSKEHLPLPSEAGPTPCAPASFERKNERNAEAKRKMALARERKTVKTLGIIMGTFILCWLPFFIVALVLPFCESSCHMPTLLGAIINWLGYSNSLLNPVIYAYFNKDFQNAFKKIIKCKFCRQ
Put plainly: Maximum response towards cloned human 5HT1A receptor.

For assay [4], the target named is T3, 5-hydroxytryptamine receptor 1A (Homo sapiens). Nature of the assay: Agonist efficacy towards cloned human 5HT1A receptor by [35SGTP]gammaS binding in HeLa cells. The format is cell-based. A general note: Binding of GTPγS marks nucleotide exchange on a G protein.
A further assay relates to PC-3. Nature of the assay: Inhibition of NE-induced increase of PC3 cell proliferation using ELISA BrdU. The assay is classed as functional, cell-based. The settings on record: Homo sapiens. The procedure, abridged: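 PC-3 cells (7×10^4/well) plated 24 h, then given noradrenaline (0–50 μM) alone or with antagonist (1 μM, or 0.5 μM for one compound) for 16 h. BrdU added for the last 4 h and read by colorimetric ELISA as % growth; mean ± SD of three experiments.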

The source made the active and inactive calls. No cut-off for these calls is given here.

Compound `COc1ccccc1COc1ccccc1OCCNCCOc1c(OC)cccc1OC` registered a pKb in assay [1] of 8.86. Also, affinity in assay [2] was put at a Ki of 6.31 nM.

`COc1cccc(OC)c1OCCNCCOc1ccccc1OCc1ccc(C)cc1` yielded a pKb in assay [1] of 9.12. Moreover, the affinity in assay [2] corresponds to a Ki of 0.251 nM.

`COc1cccc(COc2ccccc2OCCNCCOc2c(OC)cccc2OC)c1` yielded a negative logarithm of the Kb (pKb) in assay [1] of 9.12. Besides, the affinity in assay [2] corresponds to a Ki of 2 nM.

`COc1cccc(OC)c1OCCNCCOc1ccccc1OCc1ccccc1C` came in with a %max in assay [3] of 75.6%. The compound further came in with a pD2 in assay [4] of 6.96. Besides, in assay [1], the pKb came out at 8.64. In assay [2], this compound had a Ki of 0.794 nM.

In assay [3], `COc1ccc(COc2ccccc2OCCNCCOc2c(OC)cccc2OC)cc1` came in with a %max of 21.6%. For the same compound, in assay [4], the pD2 is 7.92. In addition, in assay [1], the negative logarithm of the Kb (pKb) was determined as 9.21. The compound also had a Ki in assay [2] of 0.398 nM.

In turn, `COc1cccc(OC)c1OCCNCCOc1ccccc1OCc1ccc([N+](=O)[O-])cc1` registered a %max in assay [3] of 79.1%. For the same compound, in assay [4], the pD2 is 6.15. The same compound showed a pKb in assay [1] of 9.41. The same compound showed a Ki in assay [2] of 0.398 nM.

Take `COc1cccc(OC)c1OCCNCCOc1ccccc1OCc1cccc(Cl)c1`: the %max in assay [3] came out at 67.1%. This compound also had a pD2 in assay [4] of 7.15. This compound showed a pKb in assay [1] of 8.72. This compound also gave a Ki in assay [2] of 0.158 nM.

Compound `COc1cccc(OC)c1OCCNCCOc1ccccc1OCc1ccccc1Cl` came in with a %max in assay [3] of 74.4%. This compound gave a pD2 in assay [4] of 7.31. Also, the pKb in assay [1] came to 8.59. The Ki in assay [2] is 0.562 nM.

On to `COc1cccc(OC)c1OCCNCCOc1ccccc1OCc1cccc(C)c1`, for which the pKb in assay [1] amounted to 8.85. Also, in assay [2], affinity was put at a Ki of 0.251 nM.

The compound `COc1cccc(OC)c1OCCNCCOc1ccccc1OCc1ccccc1` gave a %max in assay [3] of 45.7%. In assay [4], this compound gave a pD2 of 7.11. The same compound showed a pKb in assay [1] of 9.37. This compound gave a Ki in assay [2] of 0.537 nM. The outcome in the assay with PC-3 was Active.

`COc1cccc(OC)c1OCCNCCOc1ccccc1OCc1ccccc1[N+](=O)[O-]`: the pKb in assay [1] was 8.95. In assay [2], this compound showed a Ki of 2.51 nM.

The compound `COc1cccc(OC)c1OCCNCCOc1ccccc1OCc1ccc(Cl)cc1` [CLOPENPHENDIOXAN] gave a %max in assay [3] of 60%. For the same compound, the pD2 in assay [4] was 6.98. This compound gave a pKb in assay [1] of 9.11. This compound showed a Ki in assay [2] of 1 nM. Further, in the assay with PC-3, the result was Active.

In turn, `COc1cccc(OC)c1OCCNCCOc1ccccc1OCc1cccc([N+](=O)[O-])c1` came in with a %max in assay [3] of 44.4%. In addition, in assay [4], the pD2 stood at 7.16. The compound also yielded a pKb in assay [1] of 9.28. In assay [2], this compound gave a Ki of 0.794 nM.

As a reminder, the pKb is the negative decadic logarithm of the Kb, by convention in mol/L. A low value points to a large Kb. The Ki is the dissociation constant of the complex between target and ligand, obtained from inhibition or displacement. A high value points to lower affinity.

These data come from ChEMBL document CHEMBL1141864, “Structure-activity relationships in 1,4-benzodioxan-related compounds. 8.(1) {2-[2-(4-chlorobenzyloxy)phenoxy]ethyl}-[2-(2,6-dimethoxyphenoxy)ethyl]amine (clopenphendioxan) as a tool to highlight the involvement of alpha1D- and alpha1B-adrenoreceptor subtypes in the regulation of human PC-3 …” (J Med Chem, 2005).
